According to ChEMBL document CHEMBL2429803, “Animal toxicity of hairpin pyrrole-imidazole polyamides varies with the turn unit” (J Med Chem, 2013):

Tests used:
Mus musculus [1] = experiment: Acute toxicity in C57BL/6J mouse assessed as milder tubular regeneration at 10 mg/kg, sc after 9 days; type: organism-based; parameters: dose 10 mg/kg, route subcutaneous; conditions: in vivo, 216 h
Summary of the method: (§1)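 Male C57BL/6J mice, 8 weeks old, received a single sc dose (1, 3 or 10 mg/kg in 25% DMSO/saline, n = 4 per group) and were sacrificed after 9 days. Two representative animals per group were fixed in 10% formalin. Cecum, duodenum, heart, ileum, kidney, liver, lung, pancreas, spleen and stomach were examined blind by a veterinary pathologist and lesions graded mild, moderate or severe.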

[2] = Metabolic stability in human liver microsomes after 1 hr by LC/MS/MS analysis; type: ADME, Microsome; conditions: read-out: Stability
Summary of the method: (§2)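 Compound incubated at 37 °C for 60 min with 1 mg/mL human or mouse liver microsomes in 100 mM KH2PO4, 3 mM MgCl2, pH 7.4, with 2 mM NADPH or without it. Stopped with ice-cold methanol, then precipitate removed. Analyzed by LC/MS/MS as % remaining versus time zero. Duplicates.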

Mus musculus [3] = experiment: Acute toxicity in C57BL/6J mouse assessed as lesions in stomach at 1 to 10 mg/kg, sc after 9 days; type: organism-based; parameters: dose 1-10 mg/kg, route subcutaneous; conditions: in vivo, 216 h; summary of the method: as §1
[4] = Metabolic stability in human liver microsomes after 1 hr by LC/MS/MS analysis in presence of NADPH; type: ADME, Microsome; conditions: read-out: Stability; summary of the method: as §2
Mus musculus [5] = experiment: Toxicity in C57BL/6J mouse assessed as morbidity at 1 mg/kg, sc administered every 3 days for a cycle of 3 injections; type: organism-based; parameters: dose 1 mg/kg, route subcutaneous; conditions: in vivo, 72 h
Summary of the method: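 Male C57BL/6J mice, 3 per group, given 1 mg/kg sc every 3 days. Weight recorded on injection days. Watched for signs of duress. Humane end point was visible duress or weight loss over 15% of starting body weight.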

Mus musculus [6] = experiment: Acute toxicity in C57BL/6J mouse assessed as lesions in GI tract at 1 to 10 mg/kg, sc after 9 days; type: organism-based, Gastrointestinal tract; parameters: dose 1-10 mg/kg, route subcutaneous; conditions: in vivo, 216 h; summary of the method: as §1
[7] = Metabolic stability in mouse liver microsomes after 1 hr by LC/MS/MS analysis in presence of NADPH; type: ADME, Microsome; conditions: read-out: Stability; summary of the method: as §2
Mus musculus [8] = experiment: Acute toxicity in C57BL/6J mouse assessed as weight loss at 10 mg/kg, sc after 9 days; type: organism-based; parameters: dose 10 mg/kg, route subcutaneous; conditions: in vivo, 216 h
Summary of the method: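 Male C57BL/6J mice, 8 weeks old, were acclimated 3 days and then given a single sc injection of 1, 3 or 10 mg/kg in 25% DMSO/saline vehicle (up to 200 μL), n = 4 per group. Weight, behaviour and appearance were monitored daily for 9 days before sacrifice. The humane end point was visible duress or weight loss over 15% of the original.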

Mus musculus [9] = experiment: Toxicity in C57BL/6J mouse assessed as epithelial necrosis and apoptosis in kidney at 1 mg/kg, sc administered every 3 days for a cycle of 3 injections measured 2 days post last injection; type: organism-based; parameters: dose 1 mg/kg, route subcutaneous; conditions: in vivo, 48 h
Summary of the method: (§3)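 Male C57BL/6J mice, 8 weeks old, given 1 mg/kg sc every 3 days for three injections and sacrificed 2 days after the last one. Two mice per group fixed in 10% formalin. A veterinary pathologist, blinded, examined cecum, duodenum, heart, ileum, kidney, liver, lung, pancreas, spleen and stomach. Lesions graded mild, moderate or severe.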

Mus musculus [10] = experiment: Acute toxicity in C57BL/6J mouse assessed as karyomegaly at 10 mg/kg, sc after 9 days; type: organism-based; parameters: dose 10 mg/kg, route subcutaneous; conditions: in vivo, 216 h; summary of the method: as §1
Mus musculus [11] = experiment: Toxicity in C57BL/6J mouse assessed as weight loss at 1 mg/kg, sc administered every 3 days for a cycle of 3 injections; type: organism-based; parameters: dose 1 mg/kg, route subcutaneous; conditions: in vivo, 72 h
Summary of the method: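 8-week-old male C57BL/6J mice, acclimated 3 days, groups of three, dosed sc in 25% DMSO/saline vehicle once every 3 days, sacrificed 2 days after the last injection. Body weight recorded on injection days and at end point; humane end point set at visible duress or >15% loss of original body weight.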

Mus musculus [12] = experiment: Acute toxicity in C57BL/6J mouse assessed as hepatocellular necrosis and apoptosis at 3 mg/kg, sc after 9 days; type: organism-based; parameters: dose 3 mg/kg, route subcutaneous; conditions: in vivo, 216 h; summary of the method: as §1
Mus musculus [13] = experiment: Acute toxicity in C57BL/6J mouse assessed as lesions in pancreas at 1 to 10 mg/kg, sc after 9 days; type: organism-based; parameters: dose 1-10 mg/kg, route subcutaneous; conditions: in vivo, 216 h; summary of the method: as §1
Mus musculus [14] = experiment: Acute toxicity in C57BL/6J mouse assessed as lesions in lungs at 1 to 10 mg/kg, sc after 9 days; type: organism-based; parameters: dose 1-10 mg/kg, route subcutaneous; conditions: in vivo, 216 h; summary of the method: as §1
Mus musculus [15] = experiment: Toxicity in C57BL/6J mouse assessed as mild tubular attenuation in kidney at 1 mg/kg, sc administered every 3 days for a cycle of 3 injections measured 2 days post last injection; type: organism-based; parameters: dose 1 mg/kg, route subcutaneous; conditions: in vivo, 48 h; summary of the method: as §3
[16] = Metabolic stability in mouse liver microsomes after 1 hr by LC/MS/MS analysis; type: ADME, Microsome; conditions: read-out: Stability; summary of the method: as §2
Mus musculus [17] = experiment: Acute toxicity in C57BL/6J mouse assessed as diffuse hepatocellular necrosis and apoptosis at 3 to 10 mg/kg, sc after 9 days; type: organism-based; parameters: dose 3-10 mg/kg, route subcutaneous; conditions: in vivo, 216 h; summary of the method: as §1
Mus musculus [18] = experiment: Acute toxicity in C57BL/6J mouse assessed as lesions in heart at 1 to 10 mg/kg, sc after 9 days; type: organism-based; parameters: dose 1-10 mg/kg, route subcutaneous; conditions: in vivo, 216 h; summary of the method: as §1
Mus musculus [19] = experiment: Toxicity in C57BL/6J mouse assessed as mild multifocal hepatocellular necrosis and apoptosis in liver at 1 mg/kg, sc administered every 3 days for a cycle of 3 injections measured 2 days post last injection; type: organism-based; parameters: dose 1 mg/kg, route subcutaneous; conditions: in vivo, 48 h; summary of the method: as §3
Mus musculus [20] = experiment: Acute toxicity in C57BL/6J mouse at 10 mg/kg, sc after 9 days; type: organism-based; parameters: dose 10 mg/kg, route subcutaneous; conditions: in vivo, 216 h
Summary of the method: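 Single sc injection in male 8-week-old C57BL/6J mice (1, 3 or 10 mg/kg in 25% DMSO/saline; n = 4 per group), followed for 9 days with daily weighing, then sacrifice. Toxicity was assessed by blinded histopathology of two mice per group and by blinded serum ALT, AST, total bilirubin, BUN and creatinine from retroorbital blood of all mice.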

Mus musculus [21] = experiment: Toxicity in C57BL/6J mouse assessed as karyomegaly in kidney at 1 mg/kg, sc administered every 3 days for a cycle of 3 injections measured 2 days post last injection; type: organism-based; parameters: dose 1 mg/kg, route subcutaneous; conditions: in vivo, 48 h; summary of the method: as §3
Mus musculus [22] = experiment: Toxicity in C57BL/6J mouse assessed as weight loss at 10 mg/kg, sc; type: organism-based; parameters: dose 10 mg/kg, route subcutaneous; conditions: in vivo
Summary of the method: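 Single sc injection in 25% DMSO/saline to 8-week-old male C57BL/6J mice acclimated 3 days; groups of four receiving 1, 3 or 10 mg/kg. Weight monitored daily for 9 days, then sacrifice; euthanasia on visible duress or weight loss beyond 15% of original body weight.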

For CN(CCCNC(=O)c1cccc(C(=O)O)c1)CCCNC(=O)c1cc(NC(=O)c2cc(NC(=O)c3cc(NC(=O)c4nc(NC(=O)[C@H](N)CCNC(=O)c5cc(NC(=O)c6cc(NC(=O)c7cc(NC(=O)c8nccn8C)cn7C)cn6C)cn5C)cn4C)cn3C)cn2C)cn1C, the Activity (Mus musculus [1]) was “Toxic”, the remaining at 1 h [2] was greater than 90% and the Activity (Mus musculus [3]) was “Non-toxic”. The remaining at 1 h [4] was greater than 90%, the Activity (Mus musculus [5]) was “Non-toxic” and the Activity (Mus musculus [6]) was “Non-toxic”. The remaining at 1 h [7] was greater than 90%, the Activity (Mus musculus [8]) was “Toxic” and the Activity (Mus musculus [9]) was “Toxic”. For the same compound, the Activity (Mus musculus [10]) was “Toxic”, the Activity (Mus musculus [11]) was “Non-toxic” and the Activity (Mus musculus [12]) was “Toxic”. The Activity (Mus musculus [13]) was “Non-toxic”, the Activity (Mus musculus [14]) was “Non-toxic” and the Activity (Mus musculus [15]) was “Toxic”. The remaining at 1 h [16] was greater than 90%, the Activity (Mus musculus [17]) was “Toxic” and the Activity (Mus musculus [18]) was “Non-toxic”. The Activity (Mus musculus [19]) was “Toxic”, the Activity (Mus musculus [20]) was “Non-toxic” and the Activity (Mus musculus [21]) was “Toxic”. The Activity (Mus musculus [22]) was greater than 15%.
